Source: ChEMBL document CHEMBL4665872, “Rational design of cell-permeable cyclic peptides containing a d-Pro-l-Pro motif” (Bioorg Med Chem, 2020)
Where a SMILES comes first, the peptide text is derived from it. Side-chain parts run from the residue outwards. [ ]: non-standard residue; d: D form. The star is where a group is joined. X1 = NC(=O)[C@H](CCCCNC(=O)c1ccc2c(c1)C(=O)OC21c2ccc3cc(O)ccc3c2Oc2c1ccc1cc(O)ccc21)N*; 2Nal = N[C@@H](Cc1ccc2ccccc2c1)C(=O)O; AEEA = NCCOCCOCC(=O)O

Experiment: Drug uptake in human HeLa cells assessed as cytosolic entry efficiency measured as fluorescence at 5 uM incubated for 2 hrs by flow cytometry relative to CPP9 (100%)
Type: ADME, cell-based
In short: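 HeLa cells seeded 24 h earlier, given 5 μM naphthofluorescein-labelled peptide in DMEM with 1% or 10% FBS, 37 °C, 2 h. Cells DPBS-washed, trypsinized, flow cytometry with 633-nm excitation, APC channel, 10,000 live-cell events gated. Signal read as cytosolic entry because NF is non-fluorescent in acidic compartments; mean ± SD of three independent experiments, relative to CPP9 (100%).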

| RFU [%] | SMILES |
| --- | --- |
| 84 | C[C@@H]1NC(=O)[C@H](CO)NC(=O)[C@H](C)NC(=O)[C@H](CO)NC(=O)[C@H](Cc2ccccc2)NC(=O)[C@H](CCCNC(=N)N)NC(=O)[C@H](CCCNC(=N)N)NC(=O)[C@@H]2CCCN2C(=O)[C@H]2CCCN2C(=O)[C@@H](CCCNC(=N)N)NC(=O)[C@H](Cc2ccc3ccccc3c2)NC(=O)[C@H](Cc2ccccc2)NC(=O)[C@H](CO)NC(=O)[C@H](C)NC(=O)[C@H](CO)NC(=O)[C@H](CCC(=O)NCCOCCOCC(=O)N[C@@H](CCCCNC(=O)c2ccc3c(c2)C(=O)OC32c3ccc4cc(O)ccc4c3Oc3c2ccc2cc(O)ccc32)C(N)=O)NC1=O |
| 21 | C[C@@H]1NC(=O)[C@H](C)NC(=O)[C@H](CCCNC(=N)N)NC(=O)[C@H](CCCNC(=N)N)NC(=O)[C@H](CCCNC(=N)N)NC(=O)[C@@H]2CCCN2C(=O)[C@H]2CCCN2C(=O)[C@H](CCCNC(=N)N)NC(=O)[C@H](Cc2ccc3ccccc3c2)NC(=O)[C@H](Cc2ccccc2)NC(=O)[C@H](C)NC(=O)[C@H](C)NC(=O)[C@H](CCC(=O)NCCOCCOCC(=O)N[C@@H](CCCCNC(=O)c2ccc3c(c2)C(=O)OC32c3ccc4cc(O)ccc4c3Oc3c2ccc2cc(O)ccc32)C(N)=O)NC(=O)[C@H](C)NC1=O |
| 22 | C[C@@H]1NC(=O)[C@H](C)NC(=O)[C@H](Cc2ccccc2)NC(=O)[C@H](CCCNC(=N)N)NC(=O)[C@H](CCCNC(=N)N)NC(=O)[C@@H]2CCCN2C(=O)[C@H]2CCCN2C(=O)[C@H](CCCNC(=N)N)NC(=O)[C@H](Cc2ccc3ccccc3c2)NC(=O)[C@H](Cc2ccccc2)NC(=O)[C@H](C)NC(=O)[C@H](C)NC(=O)[C@H](CCC(=O)NCCOCCOCC(=O)N[C@@H](CCCCNC(=O)c2ccc3c(c2)C(=O)OC32c3ccc4cc(O)ccc4c3Oc3c2ccc2cc(O)ccc32)C(N)=O)NC(=O)[C@H](C)NC1=O |
| 8 | C[C@@H]1NC(=O)[C@H](Cc2ccccc2)NC(=O)[C@H](CCCNC(=N)N)NC(=O)[C@H](CCCNC(=N)N)NC(=O)[C@@H]2CCCN2C(=O)[C@H]2CCCN2C(=O)[C@@H](CCCNC(=N)N)NC(=O)[C@H](Cc2ccc3ccccc3c2)NC(=O)[C@H](Cc2ccccc2)NC(=O)[C@H](CCC(=O)NCCOCCOCC(=O)N[C@@H](CCCCNC(=O)c2ccc3c(c2)C(=O)OC32c3ccc4cc(O)ccc4c3Oc3c2ccc2cc(O)ccc32)C(N)=O)NC1=O |
| 8.3 | C[C@@H]1NC(=O)[C@H](C)NC(=O)[C@H](CCCNC(=N)N)NC(=O)[C@H](CCCNC(=N)N)NC(=O)[C@H](CCCNC(=N)N)NC(=O)[C@@H]2CCCN2C(=O)[C@H]2CCCN2C(=O)[C@H](Cc2ccccc2)NC(=O)[C@H](Cc2ccc3ccccc3c2)NC(=O)[C@H](Cc2ccccc2)NC(=O)[C@H](C)NC(=O)[C@H](C)NC(=O)[C@H](CCC(=O)NCCOCCOCC(=O)N[C@@H](CCCCNC(=O)c2ccc3c(c2)C(=O)OC32c3ccc4cc(O)ccc4c3Oc3c2ccc2cc(O)ccc32)C(N)=O)NC(=O)[C@H](C)NC1=O |
| 100 | N=C(N)NCCC[C@@H]1NC(=O)[C@H](Cc2ccc3ccccc3c2)NC(=O)[C@@H](Cc2ccccc2)NC(=O)[C@H](CCC(=O)NCCOCCOCC(=O)N[C@@H](CCCCNC(=O)c2ccc3c(c2)C(=O)OC32c3ccc4cc(O)ccc4c3Oc3c2ccc2cc(O)ccc32)C(N)=O)NC(=O)[C@@H](CCCNC(=N)N)NC(=O)[C@H](CCCNC(=N)N)NC(=O)[C@@H](CCCNC(=N)N)NC1=O |
| 33 | C[C@@H]1NC(=O)[C@H](C)NC(=O)[C@H](Cc2ccccc2)NC(=O)[C@H](CCCNC(=N)N)NC(=O)[C@H](CCCNC(=N)N)NC(=O)[C@@H]2CCCN2C(=O)[C@H]2CCCN2C(=O)[C@@H](CCCNC(=N)N)NC(=O)[C@H](Cc2ccc3ccccc3c2)NC(=O)[C@H](Cc2ccccc2)NC(=O)[C@H](C)NC(=O)[C@H](C)NC(=O)[C@H](CCC(=O)NCCOCCOCC(=O)N[C@@H](CCCCNC(=O)c2ccc3c(c2)C(=O)OC32c3ccc4cc(O)ccc4c3Oc3c2ccc2cc(O)ccc32)C(N)=O)NC(=O)[C@H](C)NC1=O |
| 34 | C[C@@H]1NC(=O)[C@H](CCCNC(=N)N)NC(=O)[C@H](CCC(=O)NCCOCCOCC(=O)N[C@@H](CCCCNC(=O)c2ccc3c(c2)C(=O)OC32c3ccc4cc(O)ccc4c3Oc3c2ccc2cc(O)ccc32)C(N)=O)NC(=O)[C@H](CCCNC(=N)N)NC(=O)[C@H](C)NC(=O)[C@H](CCCNC(=N)N)NC(=O)[C@H](Cc2ccccc2)NC(=O)[C@H](CCCNC(=N)N)NC(=O)[C@H](CCCNC(=N)N)NC(=O)[C@@H]2CCCN2C(=O)[C@H]2CCCN2C(=O)[C@@H](CCCNC(=N)N)NC(=O)[C@H](Cc2ccc3ccccc3c2)NC(=O)[C@H](Cc2ccccc2)NC1=O |
| 94 | C[C@@H]1NC(=O)[C@H](CCC(=O)NCCOCCOCC(=O)N[C@@H](CCCCNC(=O)c2ccc3c(c2)C(=O)OC32c3ccc4cc(O)ccc4c3Oc3c2ccc2cc(O)ccc32)C(N)=O)NC(=O)[C@H](Cc2ccccc2)NC(=O)[C@H](CCCNC(=N)N)NC(=O)[C@H](CCCNC(=N)N)NC(=O)[C@@H]2CCCN2C(=O)[C@H]2CCCN2C(=O)[C@@H](CCCNC(=N)N)NC(=O)[C@H](Cc2ccc3ccccc3c2)NC(=O)[C@H](Cc2ccccc2)NC1=O |
| 37 | C[C@@H]1NC(=O)[C@H](C)NC(=O)[C@H](Cc2ccccc2)NC(=O)[C@@H](CCCNC(=N)N)NC(=O)[C@H](CCCNC(=N)N)NC(=O)[C@@H]2CCCN2C(=O)[C@H]2CCCN2C(=O)[C@H](CCCNC(=N)N)NC(=O)[C@H](Cc2ccc3ccccc3c2)NC(=O)[C@H](Cc2ccccc2)NC(=O)[C@H](C)NC(=O)[C@H](C)NC(=O)[C@H](CCC(=O)NCCOCCOCC(=O)N[C@@H](CCCCNC(=O)c2ccc3c(c2)C(=O)OC32c3ccc4cc(O)ccc4c3Oc3c2ccc2cc(O)ccc32)C(N)=O)NC(=O)[C@H](C)NC1=O |
| 46 | C[C@@H]1NC(=O)[C@H](Cc2ccc3ccccc3c2)NC(=O)[C@H](Cc2ccccc2)NC(=O)[C@H](C)NC(=O)[C@H](CCC(=O)NCCOCCOCC(=O)N[C@@H](CCCCNC(=O)c2ccc3c(c2)C(=O)OC32c3ccc4cc(O)ccc4c3Oc3c2ccc2cc(O)ccc32)C(N)=O)NC(=O)[C@H](Cc2ccccc2)NC(=O)[C@H](CCCNC(=N)N)NC(=O)[C@H](CCCNC(=N)N)NC(=O)[C@@H]2CCCN2C(=O)[C@H](C)NC1=O (cyclo([2Nal]AAPRRFE([AEEA-X1])AF)) |
| 14 | C[C@@H]1NC(=O)[C@H](CC(=O)O)NC(=O)[C@H](CCC(=O)NCCOCCOCC(=O)N[C@@H](CCCCNC(=O)c2ccc3c(c2)C(=O)OC32c3ccc4cc(O)ccc4c3Oc3c2ccc2cc(O)ccc32)C(N)=O)NC(=O)[C@H](CC(=O)O)NC(=O)[C@H](C)NC(=O)[C@H](CC(=O)O)NC(=O)[C@H](Cc2ccccc2)NC(=O)[C@H](CCCNC(=N)N)NC(=O)[C@H](CCCNC(=N)N)NC(=O)[C@@H]2CCCN2C(=O)[C@H]2CCCN2C(=O)[C@@H](CCCNC(=N)N)NC(=O)[C@H](Cc2ccc3ccccc3c2)NC(=O)[C@H](Cc2ccccc2)NC1=O |
| 5.7 | C[C@@H]1NC(=O)[C@H](C)NC(=O)[C@H](Cc2ccc3ccccc3c2)NC(=O)[C@H](CCCNC(=N)N)NC(=O)[C@H](CCCNC(=N)N)NC(=O)[C@@H]2CCCN2C(=O)[C@H]2CCCN2C(=O)[C@H](CCCNC(=N)N)NC(=O)[C@H](CCCNC(=N)N)NC(=O)[C@H](Cc2ccccc2)NC(=O)[C@H](C)NC(=O)[C@H](C)NC(=O)[C@H](CCC(=O)NCCOCCOCC(=O)N[C@@H](CCCCNC(=O)c2ccc3c(c2)C(=O)OC32c3ccc4cc(O)ccc4c3Oc3c2ccc2cc(O)ccc32)C(N)=O)NC(=O)[C@H](C)NC1=O |
